Results filed as inconclusive are left out.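 How the source made its calls, unless noted: active means viability increase at or above a cutoff of the median across tested compounds plus 3 SD (cut at about 8.5% in these data, passing the limit was not always enough); inconclusive means some gains above the cutoff, reason not given; inactive means the rest.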
How the values were obtained:
[1] = S. cerevisiae growth inhibition in permissive medium (OD615), pilot counter-assay for S. cerevisiae lifespan shortening project, permissive growth control (AID 705;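 active means growth inhibition above 25% in both replicates, a cutoff set 3 SD above the mean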); settings: OD615, 24 h, at 10 µM, hits give high values
Summary of the method: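 Material: engineered DeaD yeast; Compound: one dose 10 µM, DMSO 0.25% final; Detection: absorbance (optical density) at 615 nm; Buffer or medium: permissive raffinose/galactose medium; Timing: 24 h exposure, 30 °C.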

[2] = S. cerevisiae growth inhibition in restrictive medium, OD615, pilot screen, restrictive growth control, yeast lifespan reduction project (AID 706;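 active means growth inhibition above a set limit, 3 SD over mean compound inhibition, in both replicates, cut at about 43% in these data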;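 further: modified DeaD lifespan yeast strain shifted to restrictive glucose medium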); settings: OD615, 48 h, at 10 µM, hits give high values
Summary of the method: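 Buffer or medium: restrictive glucose medium (CSMM-D); test system: modified S. cerevisiae; doses: single dose of 10 µM compound final, 0.25% DMSO; schedule: 48 h compound exposure at 30 °C; detection: absorbance (optical density) measured at 615 nm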

[3] = doxorubicin toxicity protection in MRP-1 cells – H69AR cells, CellTiter-Glo, duplicate, MRP-1 activator project, pilot screen (AID 807); settings: H69AR viability with doxorubicin, CellTiter-Glo luminescence; at 10 µM; hits give high values;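 further: compound pretreatment 18-22 h then 72 h combined with doxorubicin; 0% = doxorubicin alone and 100% = vehicle without doxorubicin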
[4] = viability of HCT116 without oncogenic beta-catenin – human colon tumor cells, pilot screen (AID 823;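 active means cell viability at or below a set limit in both duplicate runs, the limit being the all-compound median minus 4 SD, cut at about 23% in these data, passing the limit was not always enough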;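 further: 0% = wells killed by 20 µM Hyamine and 100% = untreated DMSO cell wells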); settings: HCT116 beta-catenin knockout viability, CellTiter-Glo, 60 h; at 10 µM; hits give low values
[5] = viability of PTEN-null HCT116 cells – cell-based, HCT116 clonal line, CellTiter-Glo, pilot screen (AID 824;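 active means viability at or below 27.92% in each of two runs, the all-compound median minus 4 SD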;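 further: 0% = 20 µM Hyamine control and 100% = vehicle cell control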); settings: HCT116 PTEN-deleted viability, 60 h, at 10 µM, hits give low values
[6] = RAM pathway blockade in budding yeast – dse1pr::URA3 reporter, 5-FOA selection, pilot screen (AID 869;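 active means inhibition over a set limit, the all-compound mean plus 3 SD, in both replicate runs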;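 further: 0% = DMSO wells with no growth and 100% = 10 µM 1-NA-PP1 with full growth; RAM network block rescues cells from 5-FOA so hits raise OD615 growth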); settings: S. cerevisiae dse1pr::URA3 5-FOA growth, OD615, 2 d; at 10 µM; hits give high values; strain carries analog-sensitive mutant Cbk1 kinase
[7] = RAM signaling pathway blockade in yeast – S. cerevisiae, Pdr1DBD-CYC8 efflux-inhibited sensitized strain, primary screen (AID 1298;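 active means RAM network inhibition above 8.4% in each of two replicates, 3 SD over the compound average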;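 further: 0% = DMSO untreated cells without growth and 100% = 10 µM 1-NA-PP1 full growth; higher means more yeast growth rescued from 5-FOA killing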); settings: S. cerevisiae cbk1-as DSE1-URA3 strain, 5-FOA growth OD615, 2 d; at 50 µM; hits give high values

O=C(c1ccc(COc2ccccc2Cl)o1)N1CCN(c2ccccc2)CC1
inactive: growth inhibition [1] -15.6% | growth inhibition [2] -13.4% | viability increase [3] -4.18% | viability [4] 61.7% | viability [5] 69.7% | inhibition [6] 2.33% | RAM network inhibition [7] 5.58%

CCN1C(=O)c2ccccc2S(=O)c2ccc(C(=O)N3CCN(C(=O)c4ccco4)CC3)cc21 (stereo not drawn)
inactive: growth inhibition [1] -1.51% | growth inhibition [2] 7.19% | viability increase [3] -2.16% | viability [4] 101% | viability [5] 92.5% | inhibition [6] 1.33% | RAM network inhibition [7] 7.96%

Cc1sc2ncnc(NCCCO)c2c1C
inactive: growth inhibition [1] -16.1% | growth inhibition [2] -8.24% | viability increase [3] -1.72% | viability [4] 103% | viability [5] 90.5% | inhibition [6] 0.945% | RAM network inhibition [7] 5.49%

O=C(NCCN1CCN(C(=O)Nc2ccccc2)CC1)Nc1ccccc1
inactive: growth inhibition [1] -18.1% | growth inhibition [2] -32.9% | viability increase [3] -0.62% | viability [4] 107% | viability [5] 94.8% | inhibition [6] 1.63% | RAM network inhibition [7] 3%

CCCCOc1ccc(C2(C)CC(=O)NC2=O)cc1 (stereo not drawn)
inactive: growth inhibition [1] 19.7% | growth inhibition [2] 10.9% | viability increase [3] -1.56% | viability [4] 95.3% | viability [5] 91.8% | inhibition [6] 0.425% | RAM network inhibition [7] -1.18%

Cc1occc1-c1nnc2sc(-c3ccc(-c4ccc(Cl)cc4)o3)nn12
inactive: growth inhibition [1] 7.94% | growth inhibition [2] 21.2% | viability increase [3] 2.86% | viability [4] 106% | viability [5] 95.8% | inhibition [6] 3.19% | RAM network inhibition [7] 5.57%

O=C(COC(=O)c1cccs1)Nc1ccccc1
inactive: growth inhibition [1] -5.3% | growth inhibition [2] 0.975% | viability increase [3] -0.14% | viability [4] 96.7% | viability [5] 97.1% | inhibition [6] 1.56% | RAM network inhibition [7] 0.11%

Oc1c(C(c2ccc(F)cc2)N2CCc3ccccc3C2)sc2ncnn12 (stereo not drawn)
inactive: growth inhibition [1] -5.9% | growth inhibition [2] -6.98% | viability increase [3] 4.08% | viability [4] 103% | viability [5] 91.7% | inhibition [6] 2.67% | RAM network inhibition [7] 3.09%

CCc1ccc(N2C(=O)c3sc4nnc(C)c(=O)n4c3C2=O)cc1
inactive: growth inhibition [1] -19.9% | growth inhibition [2] -7.66% | viability increase [3] -1% | viability [4] 87.9% | viability [5] 76.9% | inhibition [6] 1.4% | RAM network inhibition [7] 0.21%

Cc1cc(N=CC2=C(O)CC(C)(C)CC2=O)no1
inactive: growth inhibition [1] -11.7% | growth inhibition [2] -3.7% | viability increase [3] 0.49% | viability [4] 93.2% | viability [5] 104% | inhibition [6] 1.94% | RAM network inhibition [7] 1.04%

CC(=O)NCC(=O)OCC(=O)c1ccc(C)cc1
inactive: growth inhibition [1] 1.93% | growth inhibition [2] -5.04% | viability increase [3] -0.54% | viability [4] 97.6% | viability [5] 94.9% | inhibition [6] 1.21% | RAM network inhibition [7] -0.06%

CCn1cc(C(=O)NCC(=O)OC)c2cc(OC)c(OC)cc2c1=O
inactive: growth inhibition [1] -6.43% | growth inhibition [2] -18.9% | viability increase [3] 0.9% | viability [4] 105% | viability [5] 104% | inhibition [6] 0.59% | RAM network inhibition [7] 2.3%

CCOC(=O)c1c(-c2ccccc2)c(C(C)=O)c(=O)n(C)c1C
inactive: growth inhibition [1] -19% | growth inhibition [2] -9.79% | viability increase [3] -3.81% | viability [4] 95.9% | viability [5] 94.1% | inhibition [6] 4.63% | RAM network inhibition [7] 1.72%

CCn1ncc(C2=NOC(C(=O)Nc3c(C)n(C)n(-c4ccccc4)c3=O)C2)c1C (stereo not drawn)
inactive: growth inhibition [1] -7.05% | growth inhibition [2] 5.18% | viability increase [3] 0.26% | viability [4] 96.1% | viability [5] 95.8% | inhibition [6] 0.855% | RAM network inhibition [7] 2.78%

COc1ccccc1NC(=O)c1cccc(S(=O)(=O)N2CCOCC2)c1
inactive: growth inhibition [1] 7.87% | growth inhibition [2] 0.14% | viability increase [3] -0.79% | viability [4] 103% | viability [5] 96.7% | inhibition [6] 2.99% | RAM network inhibition [7] 0.68%

O=C1CCc2cc(S(=O)(=O)NC(Cc3ccccc3)C(=O)NCC3CCCO3)ccc2N1 (stereo not drawn)
inactive: growth inhibition [1] -8.29% | growth inhibition [2] -8.79% | viability increase [3] -2.76% | viability [4] 94.3% | viability [5] 92.8% | inhibition [6] 2.2% | RAM network inhibition [7] 1.49%

O=C(CSc1nnc(Cn2c(=O)sc3ccccc32)n1-c1ccccc1)N1CCCCCC1
inactive: growth inhibition [1] -11.3% | growth inhibition [2] -4.95% | viability increase [3] -2.95% | viability [4] 91.7% | viability [5] 81.7% | inhibition [6] 2.22% | RAM network inhibition [7] 6.65%

Cc1ccccc1NC(=O)CC1SC(=NC2CCCCC2)NC1=O (stereo not drawn)
inactive: growth inhibition [1] -3.83% | growth inhibition [2] -12% | viability increase [3] -0.62% | viability [4] 102% | viability [5] 101% | inhibition [6] 1.62% | RAM network inhibition [7] 0.66%

O=S(=O)(Cc1ccccc1)N1CCn2c(nc3ccccc32)C1
inactive: growth inhibition [1] -14.1% | growth inhibition [2] -0.745% | viability increase [3] -0.75% | viability [4] 103% | viability [5] 97.5% | inhibition [6] 1.5% | RAM network inhibition [7] 4.75%

C/C(NCCN1CCOCC1)=C(\C#N)C(N)=O
inactive: growth inhibition [1] -3.8% | growth inhibition [2] -6.1% | viability increase [3] -0.51% | viability [4] 105% | viability [5] 97.6% | inhibition [6] 0.795% | RAM network inhibition [7] 7.19%

Cn1c(=O)[nH]c(=O)c2c1nc(N1CCN(c3ccccc3)CC1)n2CCSc1ncccn1
inactive: growth inhibition [1] -4.54% | growth inhibition [2] 7.86% | viability increase [3] -2.82% | viability [4] 93% | viability [5] 82.6% | inhibition [6] 0.42% | RAM network inhibition [7] 4.89%

Cc1ccc2nc(N3CCOCC3)c3nncn3c2c1
inactive: growth inhibition [1] -6.37% | growth inhibition [2] 3.97% | viability increase [3] -2.43% | viability [4] 106% | viability [5] 96.1% | inhibition [6] 0.915% | RAM network inhibition [7] 1.57%

CCOc1ccccc1C1CC(c2ccc(F)cc2)Nc2nc(N)nn21 (stereo not drawn)
inactive: growth inhibition [1] -2.63% | growth inhibition [2] 6.8% | viability increase [3] 1.61% | viability [4] 89.2% | viability [5] 90.1% | inhibition [6] 0.785% | RAM network inhibition [7] 2.07%

CCOC(=O)CN1C(=O)C(O)(CC(=O)c2ccccn2)c2ccccc21 (stereo not drawn)
inactive: growth inhibition [1] -10.3% | growth inhibition [2] 3.35% | viability increase [3] -4.5% | viability [4] 82.8% | viability [5] 92% | inhibition [6] 1.31% | RAM network inhibition [7] 1.78%
